In ChEMBL document CHEMBL1125829, “1,3,8-trisubstituted xanthines. Effects of substitution pattern upon adenosine receptor A1/A2 affinity” (J Med Chem, 1991) one finds Ki and Ratio data, which are given here for 33 compounds.

pKi: −log10 of the molar value.

The target in test [1] is T1, Adenosine A2 receptor (Rattus norvegicus, UniProt P29276+P30543). Put plainly: Binding affinity against adenosine A2 receptor in rat striatum by the displacement of [3H]N-ethyladenosine-5''-uronamide(NECA). In kind it is tissue-based.
Test [2] addresses T2, Adenosine receptor A1 (Rattus norvegicus, UniProt P25099).
T2 sequence (P25099 whole entry): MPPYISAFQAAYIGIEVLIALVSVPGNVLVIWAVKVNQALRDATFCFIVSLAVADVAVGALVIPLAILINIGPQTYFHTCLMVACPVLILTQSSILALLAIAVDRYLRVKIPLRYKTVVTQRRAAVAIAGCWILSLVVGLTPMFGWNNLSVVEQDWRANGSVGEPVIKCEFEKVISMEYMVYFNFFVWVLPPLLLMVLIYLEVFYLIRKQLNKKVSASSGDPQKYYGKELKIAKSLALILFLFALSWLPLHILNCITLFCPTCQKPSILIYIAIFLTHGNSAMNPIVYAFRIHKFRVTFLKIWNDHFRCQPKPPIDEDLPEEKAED
Kind of test: Binding affinity against adenosine A1 receptor in rat cortex by the displacement of [3H]cyclohexyladenosine (CHA). It counts as tissue-based.

Test [3] addresses T2, Adenosine receptor A1. Put plainly: Binding affinity against Adenosine A1 receptor in rat cortex by displacement of [3H]cyclohexyladenosine (CHA). In short, it runs like this:
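Male Sprague-Dawley rat cerebral cortex membranes, homogenized in 50 mM Tris-HCl pH 7.4, pretreated 30 min at 37 °C with ADA (2 IU/mL), 7.5 mg tissue per tube. 1.0 nM [3H]CHA, 12 xanthine concentrations, triplicates, 2 h at 25 °C; nonspecific with 10 μM 2-chloroadenosine; filtration, scintillation counting.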

Test [4] deals with T1, Adenosine A2 receptor. Put plainly: Binding affinity against Adenosine A2 receptor in rat striatum by displacement of [3H]N-ethyladenosine-5''-uronamide(NECA). It counts as tissue-based. In short, it runs like this: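 Male Sprague-Dawley rat striatal membranes, 5 mg tissue, in 50 mM Tris-HCl pH 7.7 with 10 mM MgCl2, 0.1 unit/mL ADA and 50 nM CPA to block A1 sites. 4 nM [3H]NECA, 12 xanthine concentrations, triplicates, 1 h at room temperature; nonspecific with 100 μM CPA; filtration counting. IC50 by log-logit, Ki by Cheng-Prusoff (Kd 4 nM).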
(In a radioligand displacement assay an active substance lowers the binding of a labelled ligand.)

In test [5] the target is Adenosine receptors; A1 & A2 (Rattus norvegicus) (UniProt P29276+P25099+P30543). Put plainly: Ratio of binding affinities for adenosine A2 and A1 receptors. In kind it is protein assay.

Broadly, the Ki is a measure of affinity in units of concentration, obtained from inhibition or displacement. Read a low Ki as tighter binding. Compound `CCCn1c(=O)c2nc(/C=C/c3ccccc3)[nH]c2n(CCC)c1=O` showed a Ki on Adenosine A2 receptor [1] of 85.1 nM.
Broadly, the pKi is −log10 of the Ki, conventionally taken in molar units. A lower pKi goes with a large Ki. Turning to `CCCn1c(=O)c2nc(CCc3ccccc3)[nH]c2n(C)c1=O`, the Ki on Adenosine A2 receptor [1] worked out at 1440 nM. Besides, on Adenosine receptor A1 [2], the pKi was 6.56.
The matching figures for `CCCn1c(=O)n(C)c(=O)c2[nH]c(C3CCCCC3)nc21`: 403 nM and 8.74.
At Adenosine receptor A1 [3], `CCCn1c(=O)c2[nH]c(-c3cccs3)nc2n(CCC)c1=O` gave a pKi of 8.49.
Consider `CCCn1c(=O)c2nc(-c3ccc(C#N)cc3)[nH]c2n(C)c1=O`, for which the Ki on Adenosine A2 receptor [1] is 446 nM. This compound also had a pKi on Adenosine receptor A1 [2] of 8.23.
`CCCn1c(=O)c2nc(-c3cccs3)[nH]c2n(C)c1=O` showed a pKi at Adenosine receptor A1 [3] of 8.01. This compound showed a Ki at Adenosine A2 receptor [4] of 719 nM. The Ratio in test [5] amounted to 74.
Consider `CCCn1c(=O)c2nc(CCc3ccccc3)[nH]c2n(CCC)c1=O`, for which, at Adenosine A2 receptor [1], the Ki is 593 nM. In addition, the pKi at Adenosine receptor A1 [2] is 7.24.
In the same order, the values of `CCCn1c(=O)n(C)c(=O)c2[nH]c(-c3ccncc3)nc21` are 476 nM and 7.66.
With `CCCn1c(=O)n(C)c(=O)c2[nH]c(-c3ccc(O)cc3)nc21`, the Ki on Adenosine A2 receptor [1] worked out at 81.5 nM. For the same compound, the pKi at Adenosine receptor A1 [2] was 8.60.
`CCCn1c(=O)c2[nH]c(-c3cccnc3)nc2n(C)c1=O` gave a pKi at Adenosine receptor A1 [3] of 7.15.
With `CCCn1c(=O)n(C)c(=O)c2[nH]c(-c3ccccc3)nc21`, the Ki on Adenosine A2 receptor [1] is recorded as 93.3 nM.
On Adenosine A2 receptor [1], `CCCn1c(=O)c2nc(-c3ccncc3)[nH]c2n(CCC)c1=O` had a Ki of 136 nM. This compound also gave a pKi on Adenosine receptor A1 [2] of 8.49.
The matching figures for `CCCn1c(=O)n(C)c(=O)c2[nH]c(CCc3ccccc3)nc21`: 1050 nM and 6.59.
In the same order, the values of `CCCn1c(=O)c2nc(-c3ccsc3)[nH]c2n(CCC)c1=O` are 39.4 nM and 8.69.
In the same order, the values of `CCCn1c(=O)c2nc(-c3ccncc3)[nH]c2n(C)c1=O` are 3760 nM and 7.56.
`CCCn1c(=O)c2nc(-c3cccs3)[nH]c2n(CCC)c1=O` returned a Ki on Adenosine A2 receptor [4] of 173 nM. In addition, the Ratio in test [5] is 54.
At Adenosine A2 receptor [1], `CCCn1c(=O)n(C)c(=O)c2[nH]c(/C=C/c3ccccc3)nc21` displayed a Ki of 46.5 nM.
`CCCn1c(=O)c2nc(-c3ccc(O)cc3)[nH]c2n(C)c1=O` registered a Ki on Adenosine A2 receptor [1] of 263 nM. This compound also had a pKi at Adenosine receptor A1 [2] of 8.89.
Take `CCCn1c(=O)n(C)c(=O)c2[nH]c(-c3ccsc3)nc21`: on Adenosine receptor A1 [3], the pKi is 8.33. For the same compound, the Ki on Adenosine A2 receptor [4] was 70.3 nM. The Ratio in test [5] was found to be 15.
On Adenosine A2 receptor [1], `Cn1c(=O)c2nc(-c3ccccc3)[nH]c2n(C)c1=O` [8-PHENYL THEOPHYLLINE] registered a Ki of 644 nM.
On Adenosine A2 receptor [1], `CCCn1c(=O)n(C)c(=O)c2[nH]c(-c3cccs3)nc21` returned a Ki of 329 nM. For the same compound, the negative-log Ki (pKi) on Adenosine receptor A1 [2] was 8.05.
At Adenosine A2 receptor [1], `CCCn1c(=O)n(C)c(=O)c2[nH]c(C3CCCC3)nc21` came in with a Ki of 247 nM. Further, the pKi at Adenosine receptor A1 [2] was 9.07.
In turn, `CCCn1c(=O)c2nc(-c3ccsc3)[nH]c2n(C)c1=O` showed a pKi on Adenosine receptor A1 [3] of 8.19. On Adenosine A2 receptor [4], this compound gave a Ki of 315 nM. Moreover, the Ratio in test [5] came to 49.
On Adenosine receptor A1 [2], `CCCn1c(=O)c2nc(-c3ccc(O)cc3)[nH]c2n(CCC)c1=O` showed a pKi of 9.20.
`CCCn1c(=O)c2nc(-c3cccnc3)[nH]c2n(CCC)c1=O` gave a pKi on Adenosine receptor A1 [3] of 7.94. This compound showed a Ki on Adenosine A2 receptor [4] of 347 nM. Moreover, the Ratio in test [5] was 30.
Take `CCCn1c(=O)c2nc(-c3ccccc3)[nH]c2n(C)c1=O`: the Ki on Adenosine A2 receptor [1] is given as 553 nM.
On Adenosine A2 receptor [4], `CCCn1c(=O)c2nc(-c3cccnc3)[nH]c2n(C)c1=O` returned a Ki of 3100 nM. For the same compound, the Ratio in test [5] stood at 44.
`CCCn1c(=O)c2nc(-c3ccc(C#N)cc3)[nH]c2n(CCC)c1=O` registered a Ki at Adenosine A2 receptor [1] of 189 nM. For the same compound, the pKi on Adenosine receptor A1 [2] was 8.35.
With `CCCn1c(=O)c2nc(C3CCCCC3)[nH]c2n(C)c1=O`, the Ki on Adenosine A2 receptor [1] came out at 995 nM. In addition, the pKi at Adenosine receptor A1 [2] was 8.30.
With `CCCn1c(=O)n(C)c(=O)c2[nH]c(-c3ccc(C#N)cc3)nc21`, the Ki on Adenosine A2 receptor [1] is listed as 254 nM. On Adenosine receptor A1 [2], the pKi was 7.86.
On to `CCCn1c(=O)c2nc(C3CCCC3)[nH]c2n(C)c1=O`, for which the Ki on Adenosine A2 receptor [1] is 1010 nM. This compound had a pKi on Adenosine receptor A1 [2] of 8.97.
Take `CCCn1c(=O)n(C)c(=O)c2[nH]c(-c3cccnc3)nc21`: at Adenosine receptor A1 [3], the pKi is 7.14. The compound also yielded an inhibition constant Ki on Adenosine A2 receptor [4] of 1200 nM. In addition, in test [5], the Ratio amounted to 16.
`CCCn1c(=O)c2nc(/C=C/c3ccccc3)[nH]c2n(C)c1=O` registered a Ki on Adenosine A2 receptor [1] of 58 nM. The same compound had a pKi at Adenosine receptor A1 [2] of 7.30.
